Laboratory results from ChEMBL document CHEMBL1148487, “Chemical and functional identification and characterization of novel sulfated alpha-conotoxins from the cone snail Conus anemone” (J Med Chem, 2004).
Residues, ends and D or L forms follow the SMILES beside them.

Experiments:
[1] = molecular target: Neuronal acetylcholine receptor; alpha3/beta2 (Rattus norvegicus, UniProt P04757+P12390); test: Inhibition of rat Nicotinic acetylcholine receptor alpha3-beta2 expressed in Xenopus Oocytes; format: cell-based
Chain of Neuronal acetylcholine receptor; alpha3/beta2 (P04757 whole entry, the tested form may be a part): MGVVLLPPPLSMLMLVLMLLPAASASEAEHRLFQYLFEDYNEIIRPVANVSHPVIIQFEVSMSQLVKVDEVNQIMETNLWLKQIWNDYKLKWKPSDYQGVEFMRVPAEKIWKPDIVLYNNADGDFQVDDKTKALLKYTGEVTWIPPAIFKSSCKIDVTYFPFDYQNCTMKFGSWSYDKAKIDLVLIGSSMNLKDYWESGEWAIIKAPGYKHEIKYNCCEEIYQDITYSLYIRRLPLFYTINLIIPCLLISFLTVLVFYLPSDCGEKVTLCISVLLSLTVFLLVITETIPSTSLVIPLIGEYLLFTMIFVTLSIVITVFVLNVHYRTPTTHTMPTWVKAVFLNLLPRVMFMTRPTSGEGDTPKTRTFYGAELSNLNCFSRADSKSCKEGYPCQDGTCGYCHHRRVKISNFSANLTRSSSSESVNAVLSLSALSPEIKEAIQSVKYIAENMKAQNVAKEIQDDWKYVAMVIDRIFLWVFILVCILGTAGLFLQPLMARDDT
Chain of Neuronal acetylcholine receptor; alpha3/beta2 (P12390 whole entry, the tested form may be a part): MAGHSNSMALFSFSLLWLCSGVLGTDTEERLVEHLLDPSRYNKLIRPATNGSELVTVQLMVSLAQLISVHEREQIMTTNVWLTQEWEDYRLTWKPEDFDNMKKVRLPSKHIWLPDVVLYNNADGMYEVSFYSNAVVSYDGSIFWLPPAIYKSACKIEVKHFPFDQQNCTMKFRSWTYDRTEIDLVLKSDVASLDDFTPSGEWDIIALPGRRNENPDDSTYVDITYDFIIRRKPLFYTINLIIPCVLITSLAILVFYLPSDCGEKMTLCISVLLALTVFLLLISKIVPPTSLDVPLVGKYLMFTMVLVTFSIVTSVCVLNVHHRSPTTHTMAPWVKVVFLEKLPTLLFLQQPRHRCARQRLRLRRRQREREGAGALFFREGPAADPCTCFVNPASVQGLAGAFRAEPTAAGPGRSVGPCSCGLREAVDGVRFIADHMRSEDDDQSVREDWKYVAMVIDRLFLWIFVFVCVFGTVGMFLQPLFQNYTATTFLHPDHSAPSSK
How it was run: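 Rat nAChR subunit cRNAs (50 nL, 5–50 ng/µL) injected into Xenopus oocytes, kept at 19 °C in ND96 pH 7.4 with gentamycin; two-electrode voltage clamp at −70 mV, 2–10 days post-injection. Peptide added to static bath, 3–10 min before agonist; sub-1 nM also perfused 10–15 min. IC50 from fitted concentration–response curves with Hill slope.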

[2] = Inhibition ratio of rat alpha 3 beta 2 nicotinic acetylcholine receptor (nAChR) to that of at alpha 7 nicotinic acetylcholine receptor (nAChR)

| SMILES | IC50 [1] | Ratio [2] |
| --- | --- | --- |
| CC(C)C[C@@H](NC(=O)[C@@H](CO)NC(=O)[C@@H](CS)NC(=O)[C@@H](CS)NC(=O)CN)C(=O)N1CCC[C@H]1C(=O)N1CCC[C@H]1C(=O)N[C@@H](CS)C(=O)N[C@@H](C)C(=O)N[C@@H](C)C(=O)N[C@@H](CC(N)=O)C(=O)N[C@@H](CC(N)=O)C(=O)N1CCC[C@@H]1C(=O)N[C@@H](CC(=O)O)C(=O)N[C@@H](Cc1ccc(O)cc1)C(=O)N[C@@H](CS)C(N)=O | 99 nM | 7.9 |
| CC(C)C[C@@H](NC(=O)[C@@H](CO)NC(=O)[C@@H](CS)NC(=O)[C@@H](CS)NC(=O)CN)C(=O)N1CCC[C@H]1C(=O)N1CCC[C@H]1C(=O)N[C@@H](CS)C(=O)N[C@@H](C)C(=O)N[C@@H](C)C(=O)N[C@@H](CC(N)=O)C(=O)N[C@@H](CC(N)=O)C(=O)N1CCC[C@@H]1C(=O)N[C@@H](CC(=O)O)C(=O)N[C@@H](Cc1ccc(S)cc1)C(=O)N[C@@H](CS)C(N)=O | 9.6 nM | 0.04 |
| CC[C@H](C)[C@H](N)C(=O)N[C@@H](CCCN=C(N)N)C(=O)N[C@@H](CC(=O)O)C(=O)N[C@@H](CC(C(=O)O)C(=O)O)C(=O)N[C@@H](CS)C(=O)N[C@@H](CS)C(=O)N[C@@H](CO)C(=O)N[C@@H](CC(N)=O)C(=O)N1CCC[C@H]1C(=O)N[C@@H](C)C(=O)N[C@@H](CS)C(=O)N[C@@H](CCCN=C(N)N)C(=O)N[C@H](C(=O)N[C@@H](CC(N)=O)C(=O)N[C@@H](CC(N)=O)C(=O)N1C[C@H](O)C[C@H]1C(=O)N[C@@H](Cc1c[nH]cn1)C(=O)N[C@H](C(=O)N[C@@H](CS)C(N)=O)C(C)C)C(C)C (HELM PEPTIDE1{I.R.D.[O=C(O)C(C[C@H](N[*:1])C(=O)[*:2])C(=O)O].C.C.S.N.P.A.C.R.V.N.N.[Hyp].H.V.C.[am]}$$$$V2.0) | 10 nM | 0.2 |
